This is a sample that favours compounds with a hit; in the whole collection about 2.2% have one here.
DNMT1 block: human DNMT1 methyltransferase inhibitors, primary screen, biochemical, molecular beacon, fluorescence, HinP1I cleavage, uHTS | DNA (cytosine-5)-methyltransferase 1 (Homo sapiens), P26358 | inhibition (reported as % activation of signal), % at 10 µM | actives 0.83% (n = 360,000); in the data active means inhibition above about 50%
SUMO1-SIM PPI: modulators of SUMO1 protein-protein interactions, primary screen, biochemical, uHTS; Small ubiquitin-related modifier 1 (Homo sapiens), P63165; SUMO1 binding to a labelled peptide, TR-FRET, 1 h; inhibition, % at 20 µM; actives 0.33% (n = 360,000); in the data active means inhibition above about 37%
Target sequence (P63165 whole entry, looked up): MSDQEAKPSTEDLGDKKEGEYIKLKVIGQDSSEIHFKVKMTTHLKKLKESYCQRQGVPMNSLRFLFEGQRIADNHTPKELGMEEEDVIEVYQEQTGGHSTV
GRK2 aptamer HTS: compounds blocking aptamer binding on GRK2 – biochemical, human GRK2, bead flow cytometry, HTS, primary screen; Beta-adrenergic receptor kinase 1 (Homo sapiens), P25098; FAM-aptamer displacement from GRK2; inhibition of aptamer binding, % at 10 µM; actives 0.59% (n = 330,000);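 active means inhibition of aptamer binding above 40%, roughly 3 SD of noise, on plates passing a quality check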;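 further: median bead fluorescence of bound FAM aptamer so fluorescent compounds give negative values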
STEP block: STEP phosphatase inhibitors, primary screen, biochemical, fluorescence intensity, uHTS | Tyrosine-protein phosphatase non-receptor type 5 (Homo sapiens), P54829 | recombinant STEP, OMFP fluorogenic substrate | inhibition, % at 20 µM | actives 0.25% (n = 360,000);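 active means inhibition at 20 µM, scaled per plate between control wells, above about 37%, limit read from the data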
Target sequence (P54829 whole entry, looked up): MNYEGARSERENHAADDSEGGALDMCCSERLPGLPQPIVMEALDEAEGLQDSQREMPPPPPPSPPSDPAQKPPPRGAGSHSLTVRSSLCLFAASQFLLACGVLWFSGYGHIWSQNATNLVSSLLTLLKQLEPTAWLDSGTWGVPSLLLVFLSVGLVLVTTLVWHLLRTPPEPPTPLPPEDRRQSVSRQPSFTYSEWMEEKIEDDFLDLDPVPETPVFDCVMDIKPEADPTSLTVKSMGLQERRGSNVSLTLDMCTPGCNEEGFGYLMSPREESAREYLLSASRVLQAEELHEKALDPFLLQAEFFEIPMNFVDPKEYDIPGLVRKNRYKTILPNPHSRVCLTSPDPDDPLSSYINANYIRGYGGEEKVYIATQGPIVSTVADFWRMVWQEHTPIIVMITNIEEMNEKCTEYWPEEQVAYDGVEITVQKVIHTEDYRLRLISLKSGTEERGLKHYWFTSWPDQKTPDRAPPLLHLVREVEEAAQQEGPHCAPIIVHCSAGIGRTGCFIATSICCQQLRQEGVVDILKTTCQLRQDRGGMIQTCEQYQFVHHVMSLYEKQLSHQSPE
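System: STEP (striatal-enriched tyrosine phosphatase) enzyme, cell-free; medium: Bis-Tris pH 6.0 buffer with DTT, detergent; dosing: 20 µM, 1% DMSO; times: reaction 20 min, ambient temperature; detection: fluorescence, 480/540 nm; read-out basis: normalized % inhibition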
LMPTP inh: LMPTP phosphatase inhibitors, primary screen, biochemical, fluorescence intensity, uHTS; actives 0.22% (n = 360,000); Low molecular weight phosphotyrosine protein phosphatase (Homo sapiens), P24666; recombinant LMPTP-A, OMFP fluorogenic substrate; inhibition, % at 20 µM;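 active means compounds that cut the enzyme signal by at least half of the control window in the single-dose screen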
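Test system: LMPTP-A, protein tyrosine phosphatase of low molecular weight; Input: 0.625 nM enzyme; Incubation: 50 min dark incubation at room temperature; Signal: endpoint fluorescence intensity from OMFP dephosphorylation; Read-out basis: % inhibition versus control wells.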
Scp1 inh: Scp-1 phosphatase inhibitors, primary screen, biochemical, colorimetric, uHTS; inhibition, % at 20 µM; Carboxy-terminal domain RNA polymerase II polypeptide A small phosphatase 1 (Homo …; Recombinant Scp1, phosphopeptide, malachite green phosphate absorbance; actives 0.88% (n = 340,000);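 active means inhibition above about 50% at 20 µM, limit read from the data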
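Incubation: 45 min enzyme reaction at room temperature / System: truncated SCP-1 phosphatase (76-261aa) / Reagent: Phospho 17-mer peptide substrate / Buffer or medium: Acidic Tris acetate buffer with magnesium and detergent / Signal: absorbance at 630 nm / Doses: one concentration, 20 µM, with 1.0% DMSO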
GRK2 inh confirm: GRK2 aptamer-displacing inhibitors, retest, confirmation, biochemical, cherry pick 1, bead flow cytometry. actives 4% (n = 2,000). shares compounds with GRK2 aptamer HTS. bead-bound GRK2, FAM-aptamer displacement. aptamer displacement, % at 10 µM;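 active means aptamer displacement above 40%, near three times the noise of non-fluorescent compounds, on plates passing quality checks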;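 further: negative values mostly reflect intrinsic compound fluorescence rather than true enhancement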
Aptamer quench: counter-screen for GRK2 aptamer inhibitors: fluorescent aptamer quenchers; AID 504521; 110 tested, under 10 active; fluorescence change (kMESF span), kMESF (concentration not given with the values); Fluorescent RNA aptamer beads, quenching, flow cytometry; hits give high values; shares compounds with GRK2 aptamer HTS;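 active means compounds whose bead fluorescence drops by more than 37 kMESF across the dose range, marking them as dye quenchers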
FAM quench CP1: aptamer fluorescence quenching in GRK2 counter-screen; shares compounds with GRK2 aptamer HTS; Carboxyfluorescein RNA aptamer on beads, flow cytometry quenching; hits give low values; fluorescence response (% of DMSO), % at 10 µM; 2,000 tested, under 10 active; AID 504580;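 active means compounds that quench the bead-bound fluorescent RNA probe, cutting fluorescence to under half of the solvent control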;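 further: counterscreen run without GRK2 so only probe quenching by compound is measured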
Large screens that a line does not name were inactive (follow-up assays come after a bar, where shown).

CC(C)N1C(=O)c2ccccc2C1C(=O)NCCc1ccccc1 (stereo unspecified)	none | GRK2 inh confirm inactive | FAM quench CP1 inactive
CCOc1ccc(Cl)cc1CSc1n[nH]c(CC)n1	GRK2 aptamer HTS 61 | GRK2 inh confirm inactive | FAM quench CP1 inactive
Cc1ncc2c(c1OC(=O)c1ccccc1)COC(C)(C)OC2	none
Cn1nc(C(C)(C)C)cc1C(=O)N1CCCC(c2cc(C(=O)NCc3ccccc3)no2)C1 (stereo unspecified)	none (no result: GRK2 aptamer HTS, Scp1 inh)
O=c1c2c([nH]c3ccccc13)CCCC2	none
CS(=O)(=O)c1ccc(NCCc2ccccn2)c([N+](=O)[O-])c1	GRK2 aptamer HTS 60 | GRK2 inh confirm inactive | FAM quench CP1 inactive
CCOc1ccc(C(=O)CN2CCN(S(=O)(=O)c3ccc(F)cc3)CC2)cc1	none
CC1CCCN(C(=O)COC(=O)c2cc(Br)ccc2O)C1 (stereo unspecified)	none
COc1ccc(OCCOCCN2CCOCC2)cc1	GRK2 aptamer HTS 56 | GRK2 inh confirm inactive | FAM quench CP1 inactive
CC(C)CCC[C@](C)(O)c1ccc(C(=O)O)cc1O	none (no result: DNMT1 block, GRK2 aptamer HTS, STEP block, Scp1 inh)
Cc1ccc(-c2nc(-c3ccncc3)no2)cc1C	none
C[C@]12c3[nH]c4ccccc4c3CCN1C(=O)C(CC(=O)NCCc1ccccn1)C[C@@H]2C(=O)N1CCCCC1 (stereo partly specified)	none
O=C(NCc1ccccc1Cl)C1CCCN(S(=O)(=O)c2cccc3nonc23)C1 (stereo unspecified)	none | GRK2 inh confirm inactive | FAM quench CP1 inactive
CCOc1ccc(Br)cc1C(=O)N/N=C/c1ccccn1	none
CCCCNC(=O)CNC(=O)c1nn(-c2ccc(OC)c(Cl)c2)c(=O)c2ccccc12	none | GRK2 inh confirm inactive | FAM quench CP1 inactive
O=C(NCc1ccc(Cl)cc1)C(=O)c1cn(CC(=O)N2CCOCC2)c2ccccc12	GRK2 aptamer HTS 45 | GRK2 inh confirm inactive | FAM quench CP1 inactive
NC(=O)C1CCN(C(=O)COc2ccc3ccccc3c2Br)CC1	none
CCOC(=O)N1CCN(C(=O)c2ccc(CS(=O)c3cccc(C)c3)o2)CC1 (stereo unspecified)	none (no result: GRK2 aptamer HTS, Scp1 inh)
CCCN1CCN(C(=O)C2CCN(S(=O)(=O)c3c(C)noc3/C=C/c3ccc(C)cc3)CC2)CC1	GRK2 aptamer HTS 77 | GRK2 inh confirm inactive | FAM quench CP1 inactive
COC(=O)[C@H]1C[C@@]2(O)CN(S(=O)(=O)c3ccc(C)cc3)C[C@@]2(OC(=O)NC2CCCC2)C[C@H]1C(=O)OC	none (no result: GRK2 aptamer HTS, Scp1 inh)
Cc1c(NC(=O)C(C)OC(=O)c2cccc(S(=O)(=O)N3CCOCC3)c2)c(=O)n(-c2ccccc2)n1C (stereo unspecified)	GRK2 aptamer HTS 76.0 (no result: DNMT1 block, SUMO1-SIM PPI, STEP block, LMPTP inh) | GRK2 inh confirm inactive | FAM quench CP1 inactive
CCOCCc1nnc(NC(=O)CCS(=O)(=O)c2ccccc2)s1	none | GRK2 inh confirm inactive | FAM quench CP1 inactive
COC(OC)c1ccnc(-c2ccc(OC(=O)c3ccc(F)cc3)cc2)n1	GRK2 aptamer HTS 59 | GRK2 inh confirm inactive | FAM quench CP1 inactive
O=C(Nc1cccc2ncccc12)c1ccccc1F	none
O=C(Nc1ccc(F)cc1)N1CCN(c2ncccn2)CC1	GRK2 aptamer HTS 94.0 | GRK2 inh confirm inactive | FAM quench CP1 inactive
OC(c1cccc(OCc2ccccc2)c1)c1nnc(-c2ccccc2)o1 (stereo unspecified)	none | GRK2 inh confirm inactive | FAM quench CP1 inactive
COc1cc(/C=C(/NC(C)=O)C(=O)O)cc(Cl)c1OCc1ccc(Br)cc1	GRK2 aptamer HTS 80 | GRK2 inh confirm inactive | FAM quench CP1 inactive
CC1CCC(C(O)(C(=O)c2ccccc2)c2ccccc2)C(=O)C1 (stereo unspecified)	none (no result: GRK2 aptamer HTS, Scp1 inh)
CCn1c(CSc2nnc(-c3ccc4c(c3)OCO4)o2)nc2cc(S(=O)(=O)N(C)C)ccc21	GRK2 aptamer HTS 43 | GRK2 inh confirm inactive | FAM quench CP1 inactive
Cc1nnc(SCCCN2C(=O)c3ccccc3C2=O)o1	none | GRK2 inh confirm inactive | FAM quench CP1 inactive
CSc1ccc(S(=O)(=O)NCC(=O)OC2CCOC2=O)cc1[N+](=O)[O-] (stereo unspecified)	none
O=C(NC1CC1)c1cccc(NC(=O)c2cnn(-c3ccccc3)n2)c1	none | GRK2 inh confirm inactive | FAM quench CP1 inactive
CC1CCN(C(=O)c2[nH]cnc2C(=O)Nc2cccc(Cl)c2)CC1	none | GRK2 inh confirm inactive | Aptamer quench inactive | FAM quench CP1 inactive
CCOC(=O)N1CCC(N(CCN(C)C)C(=S)Nc2cccc(C)c2)CC1	none
Cc1ccc(NC(=O)c2cccc(S(=O)(=O)N3CCN(c4ccccc4)CC3)c2)nc1	GRK2 aptamer HTS 100 | GRK2 inh confirm inactive | FAM quench CP1 inactive
CCOC(=O)C1=C(c2ccccc2)c2ccccc2N(S(=O)(=O)C(F)(F)F)C1C(=O)OCC (stereo unspecified)	none
O=C(O)CCC(=O)NC1CCCCCCC1	GRK2 aptamer HTS 65 | GRK2 inh confirm inactive | FAM quench CP1 inactive
CN=c1scc(C)n1/N=C/c1ccc2c(c1)OCO2	GRK2 aptamer HTS 91 | GRK2 inh confirm inactive | FAM quench CP1 inactive
CC1CCCN(S(=O)(=O)c2cc(C(=O)NCCc3ccc(S(N)(=O)=O)cc3)ccc2Cl)C1 (stereo unspecified)	none (no result: GRK2 aptamer HTS)
Nc1nc(O)c(N=Nc2ccc(S(N)(=O)=O)cc2)c(=O)[nH]1	GRK2 aptamer HTS 44.0 (no result: DNMT1 block, SUMO1-SIM PPI, STEP block, LMPTP inh) | GRK2 inh confirm inactive | FAM quench CP1 inactive
CN(C)CCOc1ccc2ccccc2c1	none
O=C(NCc1ccc(F)cc1F)[C@@H]1CCCN1C(=O)[C@@H]1CCCN1C(=O)c1cccc2ccccc12	none (no result: DNMT1 block, GRK2 aptamer HTS, STEP block, Scp1 inh)
O=c1c2ccccc2sn1-c1ccc(S(=O)(=O)N2CCCCC2)cc1	none
Cc1ccc(F)cc1C(=O)N1CCCCC1c1cc(C(=O)NC(C)C)no1 (stereo unspecified)	none (no result: GRK2 aptamer HTS, Scp1 inh)

Bioassay records from PubChem BioAssay.
